# Data as given in PubChem BioAssay.
# Activity calls are given as the source filed them.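 Rule for the calls, unless noted: active = GFP response above 150% of the DMSO level; inconclusive = fewer than 70 events counted for a yeast strain; inactive = the rest.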
# Key:
# [1] = hit retest on RPL19A-GFP reporter strain – cell-based, S. cerevisiae, flow cytometry, cherry picks, mother/daughter gates, confirmation (AID 2270;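 active = GFP response below 50% of the DMSO control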); details: 3 h, at 10 µM, stronger effect = lower value, 100 = same GFP as DMSO wells
# [2] = yeast TOR pathway reporter LAP4-GFP change – cell-based, cherry picks, flow cytometry, mother/daughter gates, confirmation (AID 2271;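 active = GFP response above 150% of the DMSO control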;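 note: ratio of sample to DMSO plate mean so 100% equals DMSO level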); details: S. cerevisiae LAP4-GFP strain, 3 h, at 10 µM, stronger effect = higher value, 100 means same as DMSO control
# How it was run: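 System: GFP-fusion yeast strain | Input: Yeast cells seeded at OD600 of 0.2 | Technique: HT flow cytometry, GFP fluorescence channel | Read-out: % GFP response vs DMSO | Dosing: Single test-compound dose, 10 µM final | Controls: Positive rapamycin (400 ng/mL), negative DMSO | Times: 3 h treatment at 30 °C with rotation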
# [3] = TOR pathway reporter MEP2-GFP, retest of hits – S. cerevisiae, flow cytometry GFP, cherry picks, confirmation (AID 2272;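 active = GFP response above 150% of the DMSO control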;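 note: ratio of well signal to plate DMSO mean so 100% equals DMSO level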); details: S. cerevisiae MEP2-GFP strain, 3 h, at 10 µM, stronger effect = higher value
# [4] = yeast AGP1-GFP fluorescence change, single-dose – cell-based, flow cytometry, S. cerevisiae, cherry picks, confirmation (AID 2273);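 note: median GFP channel fluorescence over the whole cell population gate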; details: S. cerevisiae AGP1-GFP strain, 3 h, at 10 µM
# [5] = TOR pathway CIT2 reporter hit retest – S. cerevisiae, GFP fusion, cherry picks, mother/daughter gates, confirmation (AID 2274); details: S. cerevisiae CIT2-GFP strain, flow cytometry, 3 h, at 10 µM, stronger effect = higher value
# [6] = measured here: daughter cell gate
# [7] = measured here: mother cell gate
# [8] = measured here: daughter cell gate response
# [9] = measured here: mother cell gate response
Structure (SMILES),GFP response vs DMSO [1],"GFP response vs DMSO [1, 6] [%]","GFP response vs DMSO [1, 7] [%]",GFP response relative to DMSO [2],"GFP response relative to DMSO [2, 8] [%]","GFP response relative to DMSO [2, 9] [%]",GFP response vs DMSO [3],"GFP response, % of DMSO [4]","GFP response, % of DMSO [5]","GFP response, % of DMSO [5, 6] [%]","GFP response, % of DMSO [5, 7] [%]"
Cc1[nH][nH]c(=O)c1C(c1ccc(-c2ccc(Cl)c(Cl)c2)o1)c1c(C)[nH][nH]c1=O,104% (inactive),104,101,173% (active),142,169,130% (inactive),115% (inactive),103% (inactive),105,102
O=C(Nc1nc(-c2ccccn2)cs1)c1cc2ccccc2o1,97.4% (inactive),96.7,83.7,285% (active),163,215,129% (inactive),120% (inactive),124% (inactive),104,91
CC(C)c1ccc2c(c1)C1(NN=C(c3ccccc3)S1)C(=O)N2 (stereo unspecified),105% (inactive),107,104,96.2% (inactive),95.6,98.3,100% (inactive),95.7% (inactive),91.3% (inactive),96.5,88
S=C(Nc1ccc(Cl)cc1)Nc1ccc2cn[nH]c2c1,93.9% (inactive),96.3,93.3,106% (inactive),108,105,101% (inactive),104% (inactive),103% (inactive),100,104
COc1ccccc1OCCCc1c(C)n[nH]c1C,119% (inactive),89.8,115,207% (active),104,205,130% (inactive),76.6% (inactive),114% (inactive),101,101
CC(C)c1nnc(NC(=O)c2nc(S(=O)(=O)Cc3ccccc3F)ncc2Cl)s1,98.4% (inactive),97.8,99.2,108% (inactive),107,107,110% (inactive),101% (inactive),102% (inactive),102,100
Cc1cccn2c(=O)c(/C=C(\C#N)C(=O)NCc3ccco3)c(N3CCCC(C)C3)nc12 (stereo unspecified),99.8% (inactive),99.1,99.5,96.1% (inactive),96.6,97.2,98.8% (inactive),101% (inactive),99.7% (inactive),100,99.7
O=C(O)Cc1sc(Nc2ccc(F)cc2)nc1-c1cccs1,97.6% (inactive),99.4,97,129% (inactive),125,135,110% (inactive),108% (inactive),103% (inactive),103,103
CC(=O)Oc1oc(-c2ccccc2)nc1C=Nc1ccc(N(C)C)cc1,100% (inactive),100,99.2,95% (inactive),91,98.3,95.7% (inactive),97% (inactive),92.6% (inactive),91.5,92.3
CCN(CC(O)Cn1c2ccccc2c2ccccc21)S(=O)(=O)c1ccc(F)cc1 (stereo unspecified),96% (inactive),96.5,96.7,108% (inactive),107,108,97.5% (inactive),95.8% (inactive),96.4% (inactive),96.4,94.5
CC(=O)c1ccc2c3c(cccc13)C(=O)N(c1c(C)nn(C)c1C)C2=O,100% (inactive),100,101,97.7% (inactive),97.9,97.5,102% (inactive),100% (inactive),96.4% (inactive),98.3,96.8
CCc1noc(C)c1C(=O)Nc1nc2ccc(OC)cc2s1,91.8% (inactive),92.7,92.5,108% (inactive),108,111,99.3% (inactive),95.5% (inactive),90.3% (inactive),92.3,90.4
O=C(NNC(=O)C1CCCCC1)C(=O)NC1CCCCC1,99.1% (inactive),99.8,99.3,98.8% (inactive),97.9,97.5,112% (inactive),104% (inactive),104% (inactive),102,104
CN1CCN(C(c2ccc(C(F)(F)F)cc2)c2ccc3cccnc3c2O)CC1 (stereo unspecified),93.6% (inactive),87.3,86.7,216% (active),190,218,109% (inactive),87.4% (inactive),97.3% (inactive),95.6,94.4
O=C(O)CSC1CC(=O)N(c2cccc(Cl)c2)C1=O (stereo unspecified),96.7% (inactive),97.3,94.6,104% (inactive),101,104,110% (inactive),101% (inactive),104% (inactive),105,104
COCCNC(=O)c1ccc(Cl)c(Cl)c1,97.2% (inactive),95.6,95.3,102% (inactive),101,96.1,100% (inactive),100% (inactive),105% (inactive),103,93.8
